# Source: PubChem BioAssay (Broad Institute)
# Pf Dd2 inh: blocks growth of Plasmodium falciparum Dd2 parasites; P. falciparum Dd2 growth, SYBR Green, 72 h; active compounds read low; activity change, % at 10 µM; 2.3% of 94,000 active; in the data active = activity change below about -80%; inconclusive = no clear call, values can overlap the other calls
# IDH1 mut inh: inhibitors of human IDH1 R132H; O75874; IDH1 R132H reductase, diaphorase/resazurin fluorescence, 60 min; inhibition, % at 10 µM; 0.18% of 70,000 active; in the data active = inhibition above about 34%; inconclusive = no clear call, values can overlap the other calls; inactive = below about 11%;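 also: 0% = DMSO and 100% = no enzyme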
# T cruzi growth-1: T. cruzi proliferation inhibition; 5.9% of 77,000 active; AID 624255; inhibition, % at 8.34 µM; T. cruzi beta-gal in NIH3T3, GalScreen luminescence, 90 h;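 active = mean inhibition above about 93%, with at least 55% of replicates each passing it, limit read from the data, passing the limit was not always enough; inconclusive = only one of those two conditions holds; inactive = neither condition holds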
# GASC1 inh: KDM4C (human) demethylase inhibition; AID 720574; 0.15% of 96,000 active; GST-KDM4C 2-372, H3K9me3 peptide, LANCE TR-FRET; inhibition, % at 12.5 µM;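 active = mean replicate inhibition above about 25%, with at least 55% of replicates also reaching it, limit read from the data, passing the limit was not always enough; inconclusive = only one of those two conditions met; inactive = neither condition met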
# Target sequence (Q9H3R0 2-372 limits assumed): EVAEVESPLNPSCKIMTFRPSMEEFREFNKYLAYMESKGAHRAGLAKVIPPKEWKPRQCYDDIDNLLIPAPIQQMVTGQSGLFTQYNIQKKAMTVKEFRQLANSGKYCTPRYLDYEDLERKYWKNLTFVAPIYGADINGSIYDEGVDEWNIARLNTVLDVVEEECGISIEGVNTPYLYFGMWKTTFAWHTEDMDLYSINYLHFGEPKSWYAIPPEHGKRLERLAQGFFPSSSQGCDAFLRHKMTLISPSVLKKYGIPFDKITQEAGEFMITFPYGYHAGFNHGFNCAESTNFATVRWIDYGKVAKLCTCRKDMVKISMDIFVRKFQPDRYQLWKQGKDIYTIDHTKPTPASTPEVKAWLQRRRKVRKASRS
#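 Test system – GST-tagged GASC-1 (JMJD2C) catalytic fragment, aa 2-372 · Medium – HEPES buffer, pH 7.5, plus ascorbate · Reagent – H3K9me3 peptide with Fe(II)/2OG · Compound – one test concentration per compound · Timing – 30 min reaction, 60 min detection, RT · Technique – TR-FRET with Eu antibody and ULight streptavidin, EDTA stop · Read-out basis – inhibition from TR-FRET ratio decrease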
# T cruzi growth-2: inhibitors of T. cruzi proliferation; AID 651739; inhibition, % at 8.35 µM; T. cruzi beta-gal in NIH3T3, GalScreen luminescence, 90 h; 72% of 5,600 active; shares compounds with T cruzi growth-1;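 active = mean replicate inhibition above about 95% and at least 55% of replicates individually reaching it, limit read from the data; inconclusive = only one of the two criteria is met; inactive = neither criterion is met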
# T cruzi growth-3: inhibitors of T. cruzi proliferation | T. cruzi beta-gal in NIH3T3, GalScreen luminescence, 90 h | shares compounds with T cruzi growth-1 | inhibition, % at 2.09 µM | 21% of 5,600 active | AID 651740;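 active = mean inhibition above about 95%, with at least 55% of replicates also reaching it, limit read from the data; inconclusive = meets just one of the two conditions; inactive = meets neither condition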;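 also: plate controls were neutral control median for no effect and positive control median for full effect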
# NIH3T3 tox: kills mouse NIH/3T3 fibroblasts | AID 651742 | 14% of 5,600 active | NIH/3T3 viability, CellTiter-Glo ATP luminescence, 90 h | cytotoxicity (signal decrease), % at 8.35 µM | shares compounds with T cruzi growth-1;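 active = mean signal decrease across replicates above about 35% based on untreated-well scatter, with enough replicates individually passing, limit read from the data; inconclusive = no rule stated though some were filed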;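 also: 0% = median of neutral control wells and 100% = median of positive control wells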
# 3T3 cytotox 2: cytotoxicity in mouse NIH/3T3 fibroblasts; inhibition, % at 24.9 µM; NIH/3T3 viability, CellTiter-Glo ATP luminescence, 90 h; shares compounds with T cruzi growth-1; 56% of 5,600 active; AID 651744;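 active = mean loss of cell viability signal at or above a set limit, and enough replicates individually reaching it; inconclusive = meets only the mean limit or only the replicate share; inactive = meets neither condition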;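 also: 0% = median of neutral control wells and 100% = median of positive control wells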
# * = called active by the depositor; ? = inconclusive; . = not tested or not shown; ! = repeats disagree. Hits are enriched below; roughly 5.9% of the tested compounds scored in any of these assays.
SMILES,Pf Dd2 inh,IDH1 mut inh,T cruzi growth-1,GASC1 inh,T cruzi growth-2,T cruzi growth-3,NIH3T3 tox,3T3 cytotox 2
OC[C@@H]1[C@@H](c2ccc(C#CC3(O)CCCC3)cc2)[C@@H]2CN(Cc3cccnc3)CCCCN12,-9,.,85,1,.,.,.,.
COc1ccc(CN(C)C[C@H]2OCCCC[C@H](C)Oc3ccc(NS(=O)(=O)c4ccccc4)cc3C(=O)N([C@H](C)CO)C[C@H]2C)cc1,-36,0,102*,0,108*,43,9,?
Cc1cc(C(=O)Nc2cccc3c2O[C@H](CN(C)C)[C@@H](C)CN([C@@H](C)CO)C3=O)n(C)n1,10,.,101*,0,10,24,-1,5
C[C@H]1CCCCO[C@@H](CN(C)C(=O)Nc2ccc3c(c2)OCO3)[C@@H](C)CN([C@@H](C)CO)C(=O)c2cc(NC(=O)Cc3ccccc3)ccc2O1,-60,0,?,1,103*,11,6,-9
C[C@H](CO)N1C[C@H](C)[C@@H](CN(C)S(=O)(=O)c2ccc(F)cc2)Oc2cc(-c3cccc(F)c3)ccc2S1(=O)=O,-71,.,118*,-2,97*,104*,39*,42*
CCC(=O)N1C[C@@H](O)COC[C@H]2O[C@@H](CC(=O)NCC3CCCCC3)CC[C@@H]21,-24,.,69,11,.,.,.,.
O=C(c1ccccn1)N1CC[C@H]2[C@H](CO)Nc3ccc(C#Cc4cccnc4)cc3[C@H]21,-20,.,77,-2,.,.,.,.
C[C@@H]1CN([C@@H](C)CO)C(=O)c2cc(NS(=O)(=O)c3ccc(Cl)cc3)ccc2O[C@@H](C)CCCCO[C@H]1CN(C)Cc1ccncc1,-7,.,?,2,102*,38,-12,16
COc1ccc(CN(C)C[C@H]2OCCCC[C@H](C)Oc3ccc(NC(=O)NC(C)C)cc3C(=O)N([C@@H](C)CO)C[C@H]2C)cc1,-44,-1,-10,0,.,.,.,.
COc1cccc(-c2ccc3c(c2)O[C@H](CN(C)C(=O)C2CCCCC2)[C@@H](C)CN([C@@H](C)CO)S3(=O)=O)c1,-37,.,97*,-4,111*,80,-5,76*
C[C@@H]1CN([C@H](C)CO)C(=O)c2c(c3ccccc3n2C)-c2ccccc2CO[C@H]1CN(C)S(=O)(=O)c1ccccc1,-75,.,72,-7,.,.,.,.
O=C(Nc1ccc(F)cc1)N1CCCCN2[C@H](CO)[C@H](c3ccc(C#CC4CC4)cc3)[C@H]2C1,-40,.,70,-1,.,.,.,.
CN(C)c1ccc2c(c1)[C@H]1C[C@H](CC(=O)NCC3CC3)O[C@@H](CO)[C@H]1O2,12,-3,35,19,.,.,.,.
O=C(NC1CCCC1)N1CCCCN2[C@H](CO)[C@H](c3ccc(/C=C/c4ccccc4)cc3)[C@H]2C1,-36,.,110*,0,100*,117*,24,104*
C[C@@H]1CN([C@H](C)CO)C(=O)c2cccc(NC(=O)Nc3ccc4c(c3)OCO4)c2O[C@H]1CN(C)Cc1ccc(C(=O)Nc2ccccc2N)cc1,-86*,.,112*,0,102*,92,-1,71*
Cc1ccc(S(=O)(=O)N(C)C[C@H]2OCCCC[C@@H](C)Oc3ccc(NS(=O)(=O)c4ccc(Cl)cc4)cc3C(=O)N([C@H](C)CO)C[C@H]2C)cc1,-80*,.,108*,0,98*,109*,-20,-9
C[C@@H]1CN([C@@H](C)CO)C(=O)c2cc(C#C[C@@H](C)O)cnc2O[C@H]1CN(C)C(=O)CC1CC1,.,.,19,7,.,.,.,.
COc1cccc(-c2ccc3c(c2)O[C@H](CN(C)C(=O)C2CCCCC2)[C@@H](C)CN([C@H](C)CO)S3(=O)=O)c1,-64,-3,99*,-2,101*,78,28,43*
O=C(NC1CCCCC1)N1CC2(C1)[C@@H](c1ccccc1)[C@@H](CO)N2S(=O)(=O)Cc1ccccc1,-16,.,.,3,.,.,.,.
C[C@H](CO)N1C[C@H](C)[C@@H](CN(C)Cc2ccc(-c3ccccc3)cc2)Oc2c(NC(=O)c3nc4ccccc4s3)cccc2C1=O,-51,.,?,-2,105*,87,15,12
Cc1cccc(-c2ccc([C@@H]3[C@H]4CN(C(=O)NC5CCCCC5)CC(=O)N4[C@H]3CO)cc2)c1,-10,.,.,-2,.,.,.,.
C[C@@H]1CN([C@@H](C)CO)C(=O)c2cc(NS(=O)(=O)c3cccs3)ccc2O[C@@H](C)CCCCO[C@H]1CN(C)C(=O)Nc1cccc2ccccc12,-77,.,63,0,.,.,.,.
CC(C)CC#Cc1ccc2c(c1)O[C@@H](CN(C)C(=O)c1ccccc1F)[C@@H](C)CN([C@H](C)CO)S2(=O)=O,-44,1,99*,-1,89,90,24,103*
C[C@H](CO)N1C[C@H](C)[C@H](CN(C)S(=O)(=O)c2cccs2)Oc2ncc(-c3cc4ccccc4o3)cc2C1=O,-75,-2,123*,-8,110*,75,35*,15
C[C@@H]1CN([C@H](C)CO)C(=O)c2cc(NS(=O)(=O)c3ccc(Cl)cc3)ccc2O[C@@H]1CN(C)Cc1ccc(C(F)(F)F)cc1,11,1,128*,-3,?,3,94*,103*
C[C@@H]1CN([C@H](C)CO)C(=O)c2cc(NC(=O)Cc3ccccc3)ccc2O[C@@H](C)CCCCO[C@@H]1CN(C)S(=O)(=O)c1ccc(Cl)cc1,-84*,.,108*,-2,109*,85,-13,22
CC(C)CC#Cc1ccc2c(c1)O[C@H](CN(C)Cc1cccnc1)[C@@H](C)CN([C@H](C)CO)S2(=O)=O,.,3,96*,1,104*,100*,16,104*
C[C@H](CO)N1C[C@H](C)[C@@H](CN(C)C(=O)C2CCCCC2)OCCCC[C@H](C)Oc2ccc(NC(=O)Nc3ccc(C(F)(F)F)cc3)cc2C1=O,-28,2,120*,0,97*,110*,4,19
C[C@@H]1CN([C@@H](C)CO)C(=O)c2cccc(NC(=O)c3ccc(-c4nccs4)cc3)c2O[C@@H]1CN(C)C(=O)Nc1ccc(C(F)(F)F)cc1,-70,-8,?,-3,108*,91,26,98*
C[C@@H]1CCCCO[C@@H](CN(C)S(=O)(=O)c2ccccc2)[C@@H](C)CN([C@H](C)CO)C(=O)c2cc(NC(=O)Nc3ccc(F)cc3)ccc2O1,-71,.,87,1,.,.,.,.
